# From PubChem BioAssay
# NPY Y1 blocker = NPY-Y1 receptor antagonists, primary screen, cell-based. HEK293-CNG Y1 cells, membrane potential fluorescence; NPY at EC95, then isoproterenol. inhibition, % at 3.6 µM. 1% of 200,000 active. AID 1040, 2008;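 active = inhibition above the campaign mean inhibition of all tested compounds plus 3 SD, cut at about 20% in these data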;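 also: 0% = DMSO wells given NPY plus isoproterenol and 100% = isoproterenol alone without NPY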
#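 Assay system: HEK293 Y1/CNG channel cell line; Doses: single compound dose of 3.6 µM, 0.4% DMSO; Timing: dye 3 h, compound 60 min room temperature, stimulation 45 min; Technique: Membrane-potential fluorescent dye readout; Measure: % inhibition of NPY effect.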
# NPY-Y2 antag = NPY-Y2 receptor antagonists, primary screen, cell-based. Neuropeptide Y receptor type 2 (Homo sapiens), P49146. NPY-Y2 expressing cells, antagonist mode. inhibition, % at 2.7 µM. 0.99% of 140,000 active. AID 793, 2007; in the data active = inhibition above about 17%;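 also: 0% = vehicle with agonist challenge and 100% = reference antagonist with challenge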
# NPY-Y2 PAM-ag = NPY-Y2 potentiators or agonists, primary screen, cell-based. AID 1359, 2008. activation, % at 3.6 µM. cells expressing NPY-Y2, potentiator/agonist read-out. Neuropeptide Y receptor type 2 (Homo sapiens), P49146. 0.45% of 220,000 active; in the data active = activation above about 27%;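 also: cells stimulated with NPY near EC25 plus isoproterenol at EC100; 0% = vehicle plus submaximal agonist and 100% = vehicle plus saturating agonist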
# NPY1 pot ag = NPY-Y1 receptor potentiators or agonists, primary screen, cell-based; Neuropeptide Y receptor type 1 (Homo sapiens), P25929; NPY-Y1 expressing cells, potentiator/agonist activation; activation, % at 3.6 µM; 0.37% of 220,000 active; AID 1304, 2008; in the data active = activation above about 33%, passing the limit was not always enough;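 also: cells stimulated with NPY at EC10 then isoproterenol at EC100; 0% = low agonist plus stimulus and 100% = saturating agonist plus stimulus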
# Measles CPE = compounds protecting cells from measles virus cytopathic effect, primary screen, measles RdRp inhibitor project, single point, MLSMR library, absorbance. AID 841, 2007. 1.5% of 140,000 active. protection (pct of control), % at 4 µM. Measles virus-infected cells, CPE protection; in the data active = protection mostly above about 24%, no sharp cut-off; inactive = mostly below about 26%
# Mdm2 ligase inh = MDM2-luciferase reporter signal enhancers, primary screen, MDM2 E3 ligase inhibitor project, cell-based, luminescence, 1536-well; cell-based MDM2 ubiquitination luciferase reporter, 2 h; 0 = plate control, 100 = twice control, blank-subtracted; signal enhancement, % at 5 µM; 0.11% of 210,000 active; AID 1230, 2008;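 active = signal enhancement of 30% or more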;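 also: luminescence tracks abundance of the self-degrading MDM2-luciferase fusion protein; higher signal means inhibition of MDM2 E3 ligase activity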
# Target sequence (Q00987 whole entry, looked up, the tested form may be a part): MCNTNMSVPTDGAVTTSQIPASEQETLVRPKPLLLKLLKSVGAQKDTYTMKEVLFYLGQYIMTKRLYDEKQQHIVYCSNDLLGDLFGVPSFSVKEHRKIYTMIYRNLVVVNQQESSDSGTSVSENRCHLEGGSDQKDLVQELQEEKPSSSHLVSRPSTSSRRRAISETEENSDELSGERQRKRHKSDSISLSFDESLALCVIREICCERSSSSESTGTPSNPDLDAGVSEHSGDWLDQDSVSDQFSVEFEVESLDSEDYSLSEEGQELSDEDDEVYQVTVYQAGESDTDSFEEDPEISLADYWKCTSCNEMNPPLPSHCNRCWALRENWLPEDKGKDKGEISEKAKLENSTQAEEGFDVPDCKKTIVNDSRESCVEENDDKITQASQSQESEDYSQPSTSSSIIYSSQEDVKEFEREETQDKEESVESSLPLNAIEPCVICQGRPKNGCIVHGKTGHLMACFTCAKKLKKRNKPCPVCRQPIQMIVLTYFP
#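 Material: Stable MDM2–luciferase fusion reporter cells | Amount: 2000 cells seeded into each well | Dosing: One concentration, 5 µM, with 0.2% DMSO | Incubation: 4 h cell settling then 2 h compound exposure, 37 °C | Measured by: Luciferase luminescence | Read-out basis: % enhancement relative to plate controls after blank subtraction | Benchmarks: Control and blank well means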
# An asterisk follows results filed as active; / = not tested or not shown. Shown are actives, neighbours in structure and some others; about 2.8% of the full set was active somewhere.
SMILES,NPY Y1 blocker,NPY-Y2 antag,NPY-Y2 PAM-ag,NPY1 pot ag,Measles CPE,Mdm2 ligase inh
CNC(=O)COC(=O)c1c2c(nc3ccccc13)CCC2,/,/,-1,11,/,-9
O=C(Cn1cncn1)NCCCc1ccccc1,7,/,7,11,/,-10
CN(C)CCOc1nc(-c2ccccc2)nc2c1oc1ccccc12,-1,6,69*,59*,3,13
Fc1ccc(-c2nnn(Cc3nc4ccccc4s3)n2)cc1,7,11,-21,-43,46*,-4
CN(C)CCNC(=O)COc1ccc(Cl)cc1Cl,-8,5,-11,-17,5,2
COc1ccc(N2C(=O)C(CN3CCN(C)CC3)C2c2ccccc2)cc1 (stereo unspecified),1,/,-3,25,/,-15
COc1ccc(CCNC(=O)c2cc(-c3ccccc3OC)on2)cc1OC,8,10,-4,-35,45*,2
Cc1ccnc(NC(=O)COc2c(C)cc(C)cc2[N+](=O)[O-])c1,3,8,7,-25,4,-11
C/C(=N\NC(=O)c1c(Cl)cnn1C)c1ccc(NC(=O)c2ccncc2)cc1,-3,-1,-11,14,14,0
O=C(O)c1ccccc1-c1csc(-c2ccccc2)n1,-1,/,-17,-12,/,3
CC(=O)N1CCC(N(CCN2CCOCC2)C(=S)Nc2c(C)cccc2C)CC1,0,3,6,-8,2,-13
CCNNC(=O)C(O)(c1cccc(C)c1)c1cccc(C)c1,0,5,4,25,9,-6
COc1ccc(C(=O)N2CCN(c3ccc([N+](=O)[O-])c(-n4nc(C)cc4C)c3)CC2)cc1,6,1,-2,-5,23*,2
Cc1ccc(Nc2nc(N3CCOCC3)c3ccccc3n2)cc1,23*,8,-53,-38,1,-27
O=C(CCc1ccccc1)Nc1ccc(NC(=O)c2ccco2)cc1,-2,1,-2,22,0,-12
CCOCCCNc1nc2c(c(=O)n(C)c(=O)n2C)n1CCCc1ccccc1,1,1,8,-13,67*,-10
CC(O)CN1C(=O)C(CC(=O)Nc2ccc(Cl)cc2)SC1=Nc1ccccc1 (stereo unspecified),-5,-2,19,11,8,-17
Cc1cc(C)c(C#N)c(SCC(=O)Nc2ccc3c(c2)OCO3)n1,2,0,-12,-9,24,0
CCOCCn1c(COc2ccc(C)cc2)nc2ccccc21,16,3,-12,-33,29*,-14
CC1(C)CC(=O)C2=C(C1)NC(SCC(=O)Nc1ccccc1)=C(C#N)C2c1ccco1 (stereo unspecified),-6,-1,14,28,38*,-7
O=C(Nc1nc(-c2ccc(Cl)s2)cs1)c1ccncc1,3,3,14,16,58*,-20
Cn1c(=O)c2c(nc(SCC(=O)NCc3ccco3)n2C)n(C)c1=O,0,3,-7,8,33*,8
Cn1c(-c2cccc(OCc3ccccc3)c2)nc2c1c(=O)[nH]c(=O)n2Cc1ccccc1,0,2,4,-1,1,-8
NC(=O)C1C(c2ccccc2)=C1c1ccccc1,4,5,4,-7,57*,-2
O=C(c1ccccc1)N(NC(=O)C(O)(c1ccccc1)c1ccccc1)c1cccc(F)c1,53*,31*,-4,-44,25,-7
SMILES,NPY Y1 blocker,NPY-Y2 antag,NPY-Y2 PAM-ag,NPY1 pot ag,Measles CPE,Mdm2 ligase inh
O=C(CC1SCCNC1=O)Nc1cc(Cl)cc(Cl)c1 (stereo unspecified),3,-3,-6,-9,14,-13
CCOC(=O)CCSc1nc(C)c2ccccc2n1,3,1,1,-18,56*,4
COc1cccc(-n2c(Cc3cc(=O)[nH]c(=O)[nH]3)nnc2SCC(=O)NC2CCCC2)c1,2,3,6,-12,50*,-31
CCOC(=O)C(C(=O)OCC)C(Nc1cccc(Br)c1)c1ccccc1 (stereo unspecified),11,4,2,-8,31*,3
COc1cccc(C2NC(C)(C(=O)O)C3C(=O)N(C(C)C)C(=O)C23)c1O (stereo unspecified),2,0,11,-2,29*,1
Cc1nc(-c2ccccc2)cc(N2CCCC2)n1,-1,4,8,-20,33*,-16
CCOC(=O)c1ccc(NC(=S)N(CCCN2CCCCCC2)Cc2ccco2)cc1,3,6,-2,3,49*,18
O=C(NCc1ccc2c(c1)OCO2)c1cc([N+](=O)[O-])ccc1N1CCCCC1,25*,23*,-1,-21,7,-7
CCc1ccc(C2CC(=O)N3CN(c4ccccc4)CSC3=C2C#N)cc1 (stereo unspecified),3,3,4,-5,2,-13
COc1cccc(/C=C2\N=C3CCCCCN3C2=O)c1,0,3,-6,1,36*,-4
COCCCNC(NC(=O)c1ccc(Br)cc1)C(Cl)(Cl)Cl (stereo unspecified),-9,1,66*,59*,15,-16
N#CC(C(=O)NCCc1ccccc1)c1nc2ccccc2nc1N1CCCCC1 (stereo unspecified),7,-1,-15,21,41*,-14
CC(C)CNS(=O)(=O)c1ccc(CCC(=O)NCCC2=CCCCC2)cc1,0,/,-11,21,/,-7
CCOc1cc(C)nc(N2CCCC(C(=O)NCc3ccccc3F)C2)n1 (stereo unspecified),-4,4,-6,-5,19,14
CCOC(=O)CSc1nc2ccccc2c(=O)n1CC,7,5,-5,-17,5,-9
Cc1ccc(NC(=S)NNS(=O)(=O)c2ccc3ccccc3c2)cc1Cl,4,/,-26,-9,/,-6
COC(=O)C1C(O)=C(C(C)=Nc2cccc3ccccc23)C(=O)CC1(C)C (stereo unspecified),/,/,-3,-25,/,-7
COc1cc(C#N)c(NC(=S)N2CCOCC2)cc1OC,5,/,-3,3,/,-22
CCOC(=O)C1=C(C)NC(=O)NC1c1cc(Br)c(O)c(OC)c1 (stereo unspecified),-3,1,-6,10,22,6
CN(C)c1ccc(C=C(c2nnnn2-c2ccccc2)c2nnnn2-c2ccccc2)cc1,-2,3,0,9,23*,-10
COC(=O)c1ccc(Nc2c([N+](=O)[O-])c(=O)oc3ccccc23)cc1,/,/,-6,9,/,-10
